# Bioassay records: PubChem, Sanford-Burnham Center for Chemical Genomics
# UBC13 inh: inhibitors of human UBC13 polyubiquitin chain formation; AID 485273; inhibition, % at 20 µM; TR-FRET; hit rate 0.47% among 330,000; in the data active = inhibition above about 45%, passing the limit was not always enough; inconclusive = no clear call, values can overlap the other calls
# Apaf-1 inh: blocks human Apaf-1 apoptosome activity. inhibition, % at 20 µM. reconstituted apoptosome caspase-3 activity, DEVD-Rh110 fluorescence. hit rate 0.71% among 330,000; active = inhibition of at least 40% at 20 µM;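 also: plate controls were DMSO wells for no effect and DEVD-CHO caspase inhibitor wells for full effect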
# Target sequence (O14727 whole entry, looked up): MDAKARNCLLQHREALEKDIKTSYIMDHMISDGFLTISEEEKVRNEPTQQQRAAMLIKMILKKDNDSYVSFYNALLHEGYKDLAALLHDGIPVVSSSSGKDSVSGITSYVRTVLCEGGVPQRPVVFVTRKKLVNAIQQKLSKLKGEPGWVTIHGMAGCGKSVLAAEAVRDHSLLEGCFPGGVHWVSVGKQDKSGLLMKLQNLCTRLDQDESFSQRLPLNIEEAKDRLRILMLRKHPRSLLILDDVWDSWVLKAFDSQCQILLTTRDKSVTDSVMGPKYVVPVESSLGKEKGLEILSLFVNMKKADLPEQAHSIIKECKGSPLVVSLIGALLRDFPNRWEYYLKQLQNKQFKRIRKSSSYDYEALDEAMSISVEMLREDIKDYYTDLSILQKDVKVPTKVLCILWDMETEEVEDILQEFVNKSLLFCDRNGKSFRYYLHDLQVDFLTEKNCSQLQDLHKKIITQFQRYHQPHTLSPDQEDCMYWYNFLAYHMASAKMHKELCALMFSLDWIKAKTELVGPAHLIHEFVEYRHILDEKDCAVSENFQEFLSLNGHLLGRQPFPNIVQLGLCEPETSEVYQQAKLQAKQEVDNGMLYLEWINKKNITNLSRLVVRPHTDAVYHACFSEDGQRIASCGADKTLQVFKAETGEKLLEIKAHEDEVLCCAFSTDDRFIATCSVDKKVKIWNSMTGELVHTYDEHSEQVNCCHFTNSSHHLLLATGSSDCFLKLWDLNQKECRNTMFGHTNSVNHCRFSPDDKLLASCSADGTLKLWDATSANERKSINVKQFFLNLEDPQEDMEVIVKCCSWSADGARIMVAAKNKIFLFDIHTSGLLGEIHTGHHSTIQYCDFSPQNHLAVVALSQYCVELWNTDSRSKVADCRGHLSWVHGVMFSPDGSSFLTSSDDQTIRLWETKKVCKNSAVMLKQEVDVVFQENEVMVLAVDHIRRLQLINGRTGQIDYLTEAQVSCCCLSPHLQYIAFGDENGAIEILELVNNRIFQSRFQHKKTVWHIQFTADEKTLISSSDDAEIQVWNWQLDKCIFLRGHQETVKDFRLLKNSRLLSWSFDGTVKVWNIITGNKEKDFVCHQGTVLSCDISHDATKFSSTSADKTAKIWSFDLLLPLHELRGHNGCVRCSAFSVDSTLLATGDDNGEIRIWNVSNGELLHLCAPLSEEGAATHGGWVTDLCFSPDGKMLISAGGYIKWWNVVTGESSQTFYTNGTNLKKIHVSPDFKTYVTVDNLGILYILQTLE
#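 Assay system: Apoptosome proteins | Medium: pH 7.5 Hepes buffer with CHAPS, BSA, DTT | Also added: Cytochrome c and DEVD-Rh110 substrate | Times: 30 min plus 50 min, RT | Detection: Rhodamine 110 fluorescence at Ex 480/Em 540 nm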
# CHOP UPR activ: activators of apoptotic arm of unfolded protein response (CHOP); CHO-CHOP luciferase reporter, UPR activation, luminescence; percent of tunicamycin response over DMSO baseline; activation, % at 10 µM; hit rate 0.34% among 330,000;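 active = at 10 µM dose, activation of 40% or more, normalized to positive control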;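 also: 100% = tunicamycin at 10 µg/mL and 0% = DMSO alone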
#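 Test system: CHO CHOP reporter cells. Input: 500 CHO-CHOP cells per well. Medium: F12 with 10% FBS. Technique: luciferase luminescence. Measure: percent activation relative to tunicamycin control. Dosing: 10 µM compound, 0.5% DMSO. Timing: 16-18 h cell attachment, then 6 h compound exposure, 37 °C.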
# XBP1 UPR activ: activators of adaptive arm of unfolded protein response (XBP1); CHO-XBP1 luciferase reporter, IRE1-XBP1 UPR activation, luminescence; percent of tunicamycin response, DMSO as zero; AID 463104; activation, % at 20 µM; hit rate 0.33% among 330,000;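 active = versus positive control, 20 µM dose yields 30% or more activation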;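 also: 100% = tunicamycin at 10 µg/mL and 0% = DMSO only wells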
#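 Assay system: CHO-XBP1 luciferase reporter cells; Schedule: 6 h treatment, 37 °C; Detection: glow luminescence from Steady-Glo reagent; Benchmarks: high control tunicamycin 10 µg/mL final, low control DMSO vehicle only.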
# Mdm2-MdmX inh: human Mdm2/MdmX binding inhibition; hit rate 3% among 330,000; SaOS-2 split-luciferase Mdm2/MdmX complementation, luminescence; inhibition, % at 8 µM;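 active = inhibition of at least 50% at 8 µM in the primary screen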
# Casp3 UBC13 ctr: caspase-3 inhibition (UBC13 counter-screen); shares compounds with UBC13 inh; Recombinant caspase-3, Caspase-Glo 3/7 luminescence, 60 min; inhibition, % at 20 µM; hit rate 4% among 1,400;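 active = mean inhibition across replicates above about 26%, limit read from the data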;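 also: plate controls were DMSO with caspase-3 for no effect and DMSO wells lacking enzyme for full effect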
# UBC13 conf: confirmation of human UBC13 polyubiquitin inhibitors; shares compounds with UBC13 inh; UBC13 polyubiquitination, TR-FRET, biochemical; inhibition, % at 10 µM; hit rate 68% among 1,400; in the data active = inhibition above about 45%; inconclusive = no clear call, values can overlap the other calls
# * marks the source's active call; other numbers are inactive results; ? = inconclusive; . = not tested or not shown. Shown are actives, neighbours in structure and some others; about 4.1% of the full set was active somewhere.
SMILES,UBC13 inh,Apaf-1 inh,CHOP UPR activ,XBP1 UPR activ,Mdm2-MdmX inh,Casp3 UBC13 ctr,UBC13 conf
CN(C)S(=O)(=O)c1cccc(COc2ncnc3c(Cl)cc(Cl)cc23)c1,64*,3,2,1,4,6,76*
C/C=C/COC(=O)c1[nH]c2c(c1C)C(=O)CC(c1ccc(N(C)C)cc1)C2 (stereo unspecified),7,5,4,0,21,.,.
O=S(=O)(NC1CCCCC1)c1ccc(Cl)nc1,50*,-6,1,-5,2,-5,10
Clc1cccc(Cl)c1CNc1ccc(N2CCCC2)cc1,-10,30,1,2,2,.,.
CC(=O)NO,3,-13,1,-4,-4,.,.
CCOC(=O)C(=NC1CCS(=O)(=O)C1)NNc1cc(Cl)ccc1Cl (stereo unspecified),68*,-10,-2,1,-21,-5,57*
COc1ccc(-n2nc(C(=O)NCc3cc(OC)ccc3OC)c3c4ccccc4n(C)c3c2=O)cc1,47*,-11,-1,-3,30,2,?
CCC(=O)NC(c1cc(Cl)c2ccccc2c1O)C(C)C (stereo unspecified),71*,10,-1,-1,-2,2,56*
NC(=O)c1ccc(NC(=O)COc2cccc3ccccc23)cc1,0,2,1,-4,5,.,.
O=C(COc1ccc(Cc2ccccc2)cc1)c1ccc(F)cc1,45*,16,4,4,-18,49*,8
C#CCOCCOCCOCCNc1nc(N2CCN(C(=O)[C@H](CCCN=C(N)N)n3cc(C(N)[C@@H](C)CC)nn3)CC2)nc(N2CCN(C(=O)[C@H](CC(N)=O)n3cc([C@@H](N)CC(N)=O)nn3)CC2)n1 (stereo partly specified),64*,33,1,1,-6,2,51*
CC(C)N(CCCNC(=O)Cn1c(=O)c2cccn2c2ccccc21)Cc1ccccc1,10,-6,1,-5,5,.,.
O=C(Nc1cccnc1)c1cc2cc(Br)ccc2o1,4,2,3,0,20,.,.
COc1ccccc1NC(=O)CN1CCC(n2nnc3cc(F)ccc32)CC1,70*,11,-1,-2,39,-3,69*
Cc1ccc(C(C(=O)NCC2CCCO2)N(C(=O)c2snc(C(N)=O)c2N)c2ccccc2F)o1 (stereo unspecified),47*,9,-3,-2,3,0,30
CS(=O)(=O)c1ccc(Cl)c(NC(=O)CSc2n[nH]c(-c3cccs3)n2)c1,-14,-7,3,-2,14,.,.
Cc1cccc2c1c(N=NC(N)=S)c(O)n2C1OC(CO)C(O)C(O)C1O (stereo unspecified),67*,-18,2,-5,5,5,97*
c1coc(-c2nc(-c3ccco3)c(-c3ccco3)nc2-c2ccco2)c1,77*,63*,1,0,29,21,64*
COc1ccc(C[C@@H]2CN3C(=NC[C@@H]3C)N2C[C@H](C)NC(=O)CCC2CCCCC2)cc1,2,14,1,-1,16,.,.
COC(=O)Cc1cc(=O)[nH]c(Nc2nc3ccccc3o2)n1,58*,5,0,0,-16,18,73*
COc1cccc(C2=CC(=O)CC(c3ccco3)C2)c1 (stereo unspecified),4,-1,-1,2,10,.,.
COCCn1c(SCC(N)=O)nc2c(c1=O)SC(C)C2 (stereo unspecified),49*,5,0,-4,13,-4,-4
Cc1cc(C)c2nc(NCCCNC(=S)NCCCN(C)C)c(C#N)cc2c1,50*,9,3,0,22,5,42
O=C(C(O)c1ccccc1)N1N=C(c2ccccc2)CC1(O)C(F)(F)F (stereo unspecified),1,4,3,-1,4,.,.
NCc1cc2c3c(c1)CCCN3CCC2,54*,-15,2,-2,16,-2,19
SMILES,UBC13 inh,Apaf-1 inh,CHOP UPR activ,XBP1 UPR activ,Mdm2-MdmX inh,Casp3 UBC13 ctr,UBC13 conf
Cc1cc(=O)oc2cc(OCC(=O)N3CCc4ccccc4C3)ccc12,11,-1,0,2,0,.,.
O=C(Nc1ccc(Cl)cc1)Nc1nnc(SCc2ccccc2)s1,-15,-5,2,-1,-13,.,.
CCCCCCCc1c(O)nc(SCCN2CCOCC2)[nH]c1=O,-3,0,0,5,10,.,.
CCn1c(O)c(N=NC(=S)NCC2CCCO2)c2ccccc21 (stereo unspecified),77*,0,1,-1,16,2,95*
Cc1ccc(Nc2ccc(C(=O)NC3CCCCC3)cn2)cc1,0,-1,1,-2,15,.,.
Cc1ccc(-c2nc3ccccc3s2)cc1NC(=S)NC(=O)/C=C/c1ccco1,-34,24,12,25,14,.,.
CCOC(=O)c1sc(NNC(=O)c2ccc(C)cc2)nc1C,-5,-9,4,0,16,.,.
COCCNC(=O)C1CCC(CNS(=O)(=O)c2ccccc2)CC1 (stereo unspecified),-1,-2,1,3,-33,.,.
CCOc1ccc(-c2csc(NC(=O)c3cccc(N4C(=O)CCC4=O)c3)n2)cc1,58*,-15,1,5,-6,-2,?
CC(C)(C)C(C(=O)n1cccc1C#N)c1ccccc1 (stereo unspecified),4,9,1,-2,-11,.,.
O=C(CCCCCN1C(=O)c2ccccc2C1=O)Nc1ccc(S(=O)(=O)N2CCCCC2)cc1,100*,-32,0,-2,27,6,112*
CC(=O)NC(c1ccco1)c1cc(Cl)c2ccccc2c1O (stereo unspecified),47*,16,0,0,-17,-2,37
COc1ccc(OCc2cc(/C=N\NC(=O)c3ccccc3)ccc2OC)cc1,-9,15,0,-3,50,.,.
CSCCC(NC(=O)COc1ccccc1)C(=O)N1CCOCC1 (stereo unspecified),-1,-7,0,-2,7,.,.
